Tests used:
OVISE cells = experiment: Viability of OVISE cells with and without SLC26A2 knockout; assay type: cell-based, human; conditions: CRISPR/Cas9 SLC26A2 knockout
Method in brief: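 OVISE cells were grown in RPMI with 10% FBS and used with or without CRISPR/Cas9 SLC26A2 knockout; GFP sgRNA served as the non-targeting control. Indel frequency at the cut sites was checked by NGS. Cells were seeded at 2000 cells/well and dosed the next day. CellTiter-Glo viability was normalized to vehicle and reported as the mean of three independently treated wells with SD.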

SF295 glioma cell line = experiment: Viability of SF295 cells with and without MTF1 knockout; assay type: cell-based, human; conditions: for change of drug sensitivity after MTF1 knockout: SF295 cells, CRISPR/Cas9 MTF1 knockout vs control
Method in brief: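 SF295 glioma cells: wild-type, Cas9 with GFP sgRNA, or Cas9 with MTF1 sgRNAs. Knockout was confirmed by NGS indel assay and loss of MTF1 target gene expression by RNA-seq. Cells were seeded at 2000 cells/well and dosed the next day. CellTiter-Glo viability was normalized to vehicle and reported as the mean of 3 independently treated wells with SD.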

LS1034 cells = experiment: Tepoxalin drug synergy/antagonism assay, LS1034; assay type: cell-based, human; conditions: LS1034, 5 days, tepoxalin doses above ~5 μM
[1] = tested on: LS1034 and REC1 cell lines; experiment: Drug synergy/antagonism assays, LS1034 and REC1; assay type: cell-based, human
Method in brief: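 LS1034 or REC1 cells received a dose-response matrix of test compound with paclitaxel, and viability was read by CellTiter-Glo. Signals were normalized to the median of DMSO wells on each plate. Bliss synergy scores were estimated across all dose combinations with default baseline correction. The value is the score with highest magnitude across combinations (max synergy).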

[2] = tested on: ABCB1-expressing cancer cells; experiment: Viability of ABCB1-expressing cancer cells; assay type: cell-based, human; conditions: compared with tepoxalin
[3] = tested on: LS1034 colon cancer cell lines with and without ABCB1 knockout
[4] = tested on: Kuramochi ovarian cancer cell line; experiment: Viability of Kuramochi wild type and ABCB1-overexpressing cells; assay type: cell-based, human; conditions: low-expressing, tepoxalin-insensitive cell line (Kuramochi), 8 days
Method in brief: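 Kuramochi ovarian cancer cells, wild-type or ABCB1-overexpressing, were grown in RPMI with 10% FBS and seeded at 2000 cells/well. Compound was added the next day and cells were treated for 8 days. Viability was read by CellTiter-Glo luminescence, normalized to vehicle, and reported as the mean of 3 independently treated wells with SD.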

ABCB1 = ABCB1 (Homo sapiens, UniProt P08183); experiment: ABCB1 activity assays; assay type: cell-based; conditions: MDR1-MDCK cells; calcein AM and loperamide transport assays
Chain of ABCB1 (P08183 whole entry): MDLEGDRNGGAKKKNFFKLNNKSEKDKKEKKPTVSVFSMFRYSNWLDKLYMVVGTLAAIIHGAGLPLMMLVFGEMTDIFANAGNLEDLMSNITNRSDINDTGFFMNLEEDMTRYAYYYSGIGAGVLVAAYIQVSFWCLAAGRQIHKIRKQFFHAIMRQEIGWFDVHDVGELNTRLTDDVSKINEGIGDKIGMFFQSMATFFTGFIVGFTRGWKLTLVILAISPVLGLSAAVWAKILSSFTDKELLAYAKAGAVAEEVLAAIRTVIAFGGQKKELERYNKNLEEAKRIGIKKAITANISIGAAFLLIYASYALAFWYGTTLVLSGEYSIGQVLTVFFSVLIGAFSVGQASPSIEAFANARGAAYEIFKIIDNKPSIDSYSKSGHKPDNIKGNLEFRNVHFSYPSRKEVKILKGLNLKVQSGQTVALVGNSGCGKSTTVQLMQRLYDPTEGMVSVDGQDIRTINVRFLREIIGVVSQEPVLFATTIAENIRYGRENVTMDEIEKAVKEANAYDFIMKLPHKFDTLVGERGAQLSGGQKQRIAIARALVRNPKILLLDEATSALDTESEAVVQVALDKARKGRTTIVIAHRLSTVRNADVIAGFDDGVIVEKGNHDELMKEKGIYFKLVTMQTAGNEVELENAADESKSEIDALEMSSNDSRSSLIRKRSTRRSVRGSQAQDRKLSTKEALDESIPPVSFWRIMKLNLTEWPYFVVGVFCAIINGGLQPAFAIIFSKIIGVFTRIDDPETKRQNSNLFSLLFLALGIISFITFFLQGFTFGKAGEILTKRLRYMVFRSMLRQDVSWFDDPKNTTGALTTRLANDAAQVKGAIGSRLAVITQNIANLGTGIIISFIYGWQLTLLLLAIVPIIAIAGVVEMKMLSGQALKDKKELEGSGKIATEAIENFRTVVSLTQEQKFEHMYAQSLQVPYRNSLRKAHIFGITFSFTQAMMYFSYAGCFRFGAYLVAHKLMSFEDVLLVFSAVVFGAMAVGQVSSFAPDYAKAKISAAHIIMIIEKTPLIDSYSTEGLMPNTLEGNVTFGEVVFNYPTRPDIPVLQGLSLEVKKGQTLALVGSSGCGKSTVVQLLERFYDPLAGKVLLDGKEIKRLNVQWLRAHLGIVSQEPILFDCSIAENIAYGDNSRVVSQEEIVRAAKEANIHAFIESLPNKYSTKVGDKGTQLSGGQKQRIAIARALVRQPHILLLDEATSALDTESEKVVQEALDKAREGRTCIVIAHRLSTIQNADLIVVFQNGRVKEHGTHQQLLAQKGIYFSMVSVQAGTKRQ
Method in brief: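 Calcein AM efflux assay: MDR1-MDCK (MDCKII) cells incubated with test compound and calcein AM; fluorescence read-out expressed as percent ABCB1 inhibition, mean of 3 replicates. Transport assay: loperamide added to the apical side of an MDR1-MDCK monolayer and basolateral transport quantified over 60 minutes, with test compound or verapamil positive control.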

[5] = tested on: LS1034 colorectal cancer cells; experiment: Cellular viability assay; assay type: cell-based; conditions: Homo sapiens, LS-1034
Method in brief: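 LS1034 cells were grown in RPMI with 10% heat-inactivated FBS and 1% penicillin-streptomycin, and tested mycoplasma-negative. They were seeded at 2000 cells/well and digitally dispensed with compound the next day. Exposure was 5 days. CellTiter-Glo luminescence was read, replicate wells were averaged and normalized to vehicle, and dose curves were fitted.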

PDE3A-SLFN12 = conditions: cited from earlier work

For `Cc1occc(=O)c1[O-].Cc1occc(=O)c1[O-].[O]=[V+2]` [BMOV, bis(maltolato)oxovanadium(IV)], the “sensitivity of cells after SLC26A2 knockout” value (OVISE cells) was “resistant”.

In the case of `CCN(CC)C(=S)SSC(=S)N(CC)CC` [disulfiram], the “effect of copper chelator tetrathiomolybdate (TTM) on the increased sensitivity” value (SF295 glioma cell line; SF295 MTF1 knockout cells, co-treatment with 1 μM TTM) is reported as “completely reversed” and the “change of drug sensitivity after MTF1 knockout” value (SF295 glioma cell line) is reported as “increased sensitivity”.

With `O[C@@H](COc1cccc2ncccc12)CN1CCN([C@@H]2c3ccccc3[C@@H]3[C@H](c4ccccc42)C3(F)F)CC1` [zosuquidar] the “Bliss synergy in combination with tepoxalin” value (LS1034 cells) was “strong antagonism”.

With `CC(C)C[C@H](NC(=O)[C@H](Cc1ccccc1)NC(=O)c1cnccn1)B(O)O` [bortezomib] the “change of drug sensitivity after MTF1 knockout” value (SF295 glioma cell line) was “did not alter sensitivity”.

For `COc1cc2c(cc1OC)CN(CCc1ccc(NC(=O)c3cccc4c(=O)c5cccc(OC)c5[nH]c34)cc1)CC2` [elacridar], the “maximum synergy score in combination with paclitaxel” value [1] was “strongly synergistic”.

For “bis(ethylmaltolato)oxovanadium(IV) [BEOV]”, the “sensitivity of cells after SLC26A2 knockout” value (OVISE cells) was “resistant”.

In the case of `COc1cc2c(cc1OC)CN(CCc1ccc(NC(=O)c3cc(OC)c(OC)cc3NC(=O)c3cnc4ccccc4c3)cc1)CC2` [tariquidar], the “maximum synergy score in combination with paclitaxel” value [1] is reported as “strongly synergistic”.

For `COc1ccc(-n2nc(CCC(=O)O)cc2-c2ccc(Cl)cc2)cc1` [RWJ20142, 3-(5-(4-chlorophenyl)-1-(4-methoxyphenyl)-1H-pyrazol-3-yl)propanoic acid], the “inhibition of ABCB1-expressing cancer cells” value [2] was “no inhibition” and the cell permeability [3] was “not cell-permeable”.

In the case of `COc1ccc(-n2nc(CCC(=O)N(C)O)cc2-c2ccc(Cl)cc2)cc1` [tepoxalin], the “change of drug sensitivity after ABCB1 overexpression” value [4] is reported as “increased drug sensitivity”, the ABCB1 inhibition (ABCB1) is reported as “inhibit ABCB1 at high concentrations” and the IC50 [5] is reported as 3.8 µM.

For `COc1cc2c(cc1OC)-c1c/c(=N\c3c(C)cc(C)cc3C)n(C)c(=O)n1CC2` [trequinsin], the “induction of PDE3A-SLFN12 interaction” value (PDE3A-SLFN12) is given as “does not induce PDE3A-SLFN12 interaction”.
